NPY2 pot ag = potentiators or agonists of human neuropeptide Y receptor Y2; P49146; cells expressing NPY-Y2, potentiator/agonist read-out; activation, % at 3.6 µM; hit rate 0.45% among 220,000; AID 1359; in the data active = activation above about 27%;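 note: cells stimulated with NPY near EC25 plus isoproterenol at EC100; 0% = vehicle plus submaximal agonist and 100% = vehicle plus saturating agonist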
NPY-Y2 antag = antagonists of human neuropeptide Y receptor Y2; P49146; NPY-Y2 expressing cells, antagonist mode; inhibition, % at 2.7 µM; hit rate 0.99% among 140,000; AID 793;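 note: 0% = vehicle with agonist challenge and 100% = reference antagonist with challenge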
NPY-Y1 antag = NPY-Y1 (human) receptor antagonism; P25929; HEK293-CNG Y1 cells, membrane potential fluorescence; NPY at EC95, then isoproterenol; inhibition, % at 3.6 µM; hit rate 1% among 200,000;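 active = inhibition above the campaign mean inhibition of all tested compounds plus 3 SD, cut at about 20% in these data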;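 note: 0% = DMSO wells given NPY plus isoproterenol and 100% = isoproterenol alone without NPY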
Target sequence (P25929 whole entry, looked up): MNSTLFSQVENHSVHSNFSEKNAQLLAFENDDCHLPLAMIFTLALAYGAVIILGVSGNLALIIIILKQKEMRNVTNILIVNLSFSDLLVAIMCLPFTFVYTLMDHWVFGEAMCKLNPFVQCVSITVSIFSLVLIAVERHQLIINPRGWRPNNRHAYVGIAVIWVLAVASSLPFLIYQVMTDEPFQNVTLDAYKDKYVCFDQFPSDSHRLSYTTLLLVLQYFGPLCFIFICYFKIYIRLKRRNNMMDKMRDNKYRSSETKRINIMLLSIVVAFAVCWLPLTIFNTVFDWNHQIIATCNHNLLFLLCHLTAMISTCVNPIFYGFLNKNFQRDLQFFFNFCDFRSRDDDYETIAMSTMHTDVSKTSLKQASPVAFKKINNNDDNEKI
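Material: Y1- and CNG-channel-expressing HEK293 cells / Probe or stimulus: NPY 25 nM then isoproterenol 1 µM plus Ro 20-1724 25 µM / Doses: 3.6 µM single dose, DMSO 0.4% / Schedule: compound incubation 1 h at room temperature, readout 45 min post-stimulation / Signal: membrane potential fluorescence / Benchmarks: isoproterenol-only wells as full block versus NPY-plus-isoproterenol wells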
NPY1 pot ag = potentiates or activates human NPY-Y1 receptor; NPY-Y1 expressing cells, potentiator/agonist activation; activation, % at 3.6 µM; hit rate 0.37% among 220,000; AID 1304; in the data active = activation above about 33%, passing the limit was not always enough;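 note: cells stimulated with NPY at EC10 then isoproterenol at EC100; 0% = low agonist plus stimulus and 100% = saturating agonist plus stimulus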
NPY-Y1 ant conf = human NPY-Y1 antagonism, confirmation. shares compounds with NPY-Y1 antag. hit rate 21% among 1,200. inhibition, % at 3.6 µM. HEK293-CNG NPY-Y1, membrane potential fluorescence, cAMP; NPY challenge against isoproterenol-raised cAMP; in the data active = inhibition above about 20%;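 note: 0% = vehicle with agonist plus stimulus and 100% = stimulus alone without agonist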
NPY2 antag ctr = counter-screen for NPY-Y1 antagonists: human NPY-Y2 antagonism; HEK293 NPY-Y2 CNG membrane potential fluorescence; cells given NPY, then isoproterenol; hit rate 28% among 1,200; AID 1255; inhibition, % at 3.6 µM; shares compounds with NPY-Y1 antag;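 note: 0% = DMSO with agonist challenge and 100% = reference antagonist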
* hit, by the source's call; . = no result shown. In the library only some 1.9% were active in any assay of this set; here they are far more common. Cut-off read from the data, not from the text of the source, unless noted: active = inhibition above about 17%; inactive = the rest.

SMILES	NPY2 pot ag	NPY-Y2 antag	NPY-Y1 antag	NPY1 pot ag	NPY-Y1 ant conf	NPY2 antag ctr
CN(c1cccc(NC(=O)c2ccc(N(C)S(=O)(=O)c3ccccc3)cc2)c1)S(C)(=O)=O	-6.5	.	41.0*	9.2	1.1	0.5
CCCCCn1c(=O)c(-c2nc3ccccc3[nH]2)c(O)c2ccccc21	-24.9	.	8.2	-7.7	.	.
O=C(C1CCN(S(=O)(=O)c2cnc[nH]2)CC1)N(CCc1ccccc1)Cc1ccccc1	9.7	.	3.4	-16.7	.	.
O=S1(=O)CC(O)C(N=Nc2c(O)n(Cc3ccccc3)c3ccccc23)C1 (stereo not given)	-6.2	.	.	10.1	.	.
C=CCNC(=S)N/N=C/c1ccc(C(C)(C)C)cc1	-34.5	.	22.9*	-27.5	11.1	5.7
CC1CCCN(Cc2cccc(Oc3ccccc3)c2)C1 (stereo not given)	-9.7	13.2	25.3*	-13.1	9.5	9.6
CCc1[nH]nc2c1C(c1ccc(C)o1)C(C#N)=C(N)O2 (stereo not given)	-14.1	.	1.0	4.3	.	.
c1ccc(-c2nc(-n3ccnc3)nc(-n3ccnc3)n2)cc1	20.6	-2.2	-3.7	21.8	.	.
CCOC(=O)N1CCN(C(=O)c2ccc3c(=O)n(Cc4ccccc4OC)c(=S)[nH]c3c2)CC1	-33.6	11.0	21.6*	3.4	3.0	6.1
Cc1nc(Cl)c(C(=O)NC(C)(C)C)c(C)c1Cl	7.4	3.2	1.8	-6.3	.	.
COC(=O)c1cc(-c2ccc(OC)cc2)on1	-17.5	.	12.6	-56.4	.	.
O=C(O)C(Cc1c[nH]c2ccccc12)N1CCS(=O)(=O)CC1 (stereo not given)	7.4	.	-1.7	2.8	.	.
O=C(Nc1ccc2c(c1)OCO2)C1CCN(C(=O)c2ccc(Br)cc2)CC1	-20.3	.	33.0*	-7.9	11.0	9.3
O=C(Nc1cc(S(=O)(=O)Nc2ccccc2Cl)ccc1O)c1sc2cc(Cl)ccc2c1Cl	-5.1	.	-2.4	6.5	.	.
CC(=O)c1ccc(NC(=O)c2cc(Cl)sc2Cl)cc1	-9.0	-0.1	5.9	7.6	.	.
CSc1ccc(C(=O)C2CCCN(S(=O)(=O)c3c(C)noc3C)C2)cc1 (stereo not given)	3.8	.	0.0	11.1	.	.
CC(C)(C)NC(=O)C(c1ccncc1)N(C(=O)Cn1nnc(-c2ccc(F)cc2)n1)c1cccc(F)c1 (stereo not given)	2.6	.	-1.6	19.0	.	.
Cc1noc(C)c1C(=O)N1CCN(c2ccc(OCc3ccccc3)cc2)CC1	-2.0	.	.	-1.9	.	.
CCN(CC)CCN(C(=O)Cn1nnc(-c2ccc(C)o2)n1)C(C(=O)NC(C)(C)C)c1cccs1 (stereo not given)	-53.1	.	44.7*	-60.0	21.2*	34.3*
N=c1n(Cc2ccc(Cl)cc2)c2ccccc2n1CC(O)COc1ccccc1 (stereo not given)	-26.3	.	41.3*	-9.5	25.6*	22.2*
CCCCOC(=O)C[N+](C)(C)CCOC1CC2CCC1(C)C2(C)C (stereo not given)	-8.7	4.7	28.3*	-28.1	7.9	9.3
O=C(Nc1cccnc1)c1ccc(COc2ccccc2Cl)o1	18.5	0.1	-8.7	18.4	.	.
Cc1cc(C(=O)CSc2nc3ccccc3c(=O)n2C)c(C)n1CC1CCCO1 (stereo not given)	13.7	.	27.4*	-27.2	33.4*	12.0
CN(C[C@H](Cc1ccccc1)N(C[C@H](Cc1ccccc1)N(CCc1cc(C(F)(F)F)cc(C(F)(F)F)c1)N=O)N=O)N=O	-13.5	.	21.8*	-12.2	18.6	8.3
Cc1ccc(-c2cc3cccc[n+]3cc2-c2ccc(C)cc2)cc1	-16.0	14.2	21.7*	-61.7	32.2*	20.9*
SMILES	NPY2 pot ag	NPY-Y2 antag	NPY-Y1 antag	NPY1 pot ag	NPY-Y1 ant conf	NPY2 antag ctr
CN(CCC#N)C(=S)Nc1ccc(S(=O)(=O)N2CCOCC2)cc1	-2.5	.	1.7	14.1	.	.
O=C(O)CSc1nc(-c2ccc(Cl)cc2)nc2c1oc1ccccc12	-10.1	11.3	5.6	-27.7	.	.
c1ccc(CN(Cc2cccs2)C(c2cccs2)c2nnnn2C2CCCC2)cc1 (stereo not given)	-17.6	15.7	20.6*	-14.6	17.4	5.7
CCOc1cc(/C=N/n2nnnc2N)ccc1OCc1c(C)no[n+]1[O-]	-21.9	6.5	21.0*	0.5	9.1	9.3
CC(C)(C)c1ccc(-c2cn(-c3ccc(Br)cc3)c3[n+]2CCCS3)cc1	-3.9	.	54.8*	-45.8	68.4*	32.1*
O=C(O)CCc1ccc(-c2ccc(Br)cc2)o1	-10.9	10.5	23.3*	-29.8	11.5	13.2
Cc1cccc(Oc2sc(C(=O)c3ccccc3)c(N)c2C#N)c1C	1.5	9.1	24.4*	-6.4	4.3	6.5
COC(=O)c1ccc(-c2noc(CN3CCCCC3c3nccn3C)n2)cc1 (stereo not given)	-1.5	.	32.5*	-5.0	8.8	11.6
COC(=O)c1ccc(CSc2nc3c(cnn3-c3ccc(C)cc3)c(=O)[nH]2)o1	-1.8	9.9	26.7*	-28.8	2.6	10.0
CCOC(=O)C1CCCN(Cc2ccccc2OCC)C1 (stereo not given)	-10.1	3.5	0.5	-0.8	.	.
c1ccc(CN2CCN(c3nc(-c4ccccc4)nc(-n4ccnc4)n3)CC2)cc1	-31.3	16.0	40.4*	-116.3	24.2*	22.7*
COc1ccc(C(=O)Nc2cccc(-c3cc4ccccc4oc3=O)c2)cc1[N+](=O)[O-]	2.7	2.0	-0.4	-9.5	.	.
CCN(CCCNC(=O)c1cn(CC)c2ccc(S(=O)(=O)N(C)C)cc2c1=O)c1cccc(C)c1	-18.5	13.5	35.2*	-17.7	56.7*	72.2*
Cc1cc(C(=O)N/N=C(\CCC(=O)O)c2cccs2)c2ccccc2n1	14.0	.	34.6*	1.4	-5.6	3.2
CCn1cc(C(=O)OCC(=O)OC2CC(C)CCC2C(C)C)c(=O)c2ccc(C)nc21 (stereo not given)	-1.1	3.6	20.8*	-22.2	11.0	8.2
O=[N+]([O-])c1cnn(-c2nc(-c3ccccc3)cc(C(F)(F)F)n2)c1	-5.2	.	5.0	3.2	.	.
Brc1ccc(CNc2cc3c(cc2Br)OCCO3)cc1	-13.7	.	9.0	-22.5	.	.
Cc1ccc(Cn2c(=N)c(C(=O)NCc3ccco3)cc3c(=O)n4ccccc4nc32)cc1	-2.6	10.2	36.1*	14.5	9.2	9.2
CCOC(=O)CNC(c1ccccc1)c1cc(Br)ccc1NC(C)=O (stereo not given)	-17.2	.	46.8*	-39.0	5.4	7.3
COC(=O)c1ccc(C2C(Oc3ccc(OC)cc3)C(=O)N2CCc2ccc(F)cc2)cc1 (stereo not given)	0.2	15.8	21.5*	-12.0	6.9	7.3
CCOC(=O)c1sc(N(Cc2ccccc2)C(=O)COC(=O)c2ccccc2O)nc1C	-3.6	12.5	20.2*	-45.2	15.7	8.5
CCc1ccc(OCC(O)CN2CCC(CN3C(=O)c4cccc5cccc(c45)C3=O)CC2)cc1 (stereo not given)	10.7	5.0	10.7	4.4	.	.
COCCNC(=O)C(c1ccncc1)N(Cc1ccccc1)C(=O)Cn1nnc2ccccc21 (stereo not given)	1.3	.	1.5	2.1	.	.
Cc1cc(C)c2c(c1)/C(=N/NC(=O)c1cc(C)oc1C)CCC2	-11.7	1.2	2.5	-7.9	.	.
COc1ccccc1CC(=O)NCc1ccc2c(c1)OCO2	-3.8	5.3	7.9	-31.0	.	.
